Consider five compounds from ChEMBL document CHEMBL3804807, “Purine analogs as phosphatidylinositol 4-kinase IIIβ inhibitors” (Bioorg Med Chem Lett, 2016).

Data set [1] can be described thus: Cytotoxicity against human HeLa cells. In kind it is cell-based.
The nature of data set [2]: Inhibition of PI4K3 beta (unknown origin) by ADP-Glo assay. Details: species or system Homo sapiens.
A further data set has as its system Human rhinovirus sp. In words: Antiviral activity against Human rhinovirus. The format is functional, organism-based.
Data set [3] is filed under the species Homo sapiens. Kind of data set: Inhibition of PI4K3 alpha (unknown origin) at 10 uM by ADP-Glo assay relative to control. The gist of the method: (§1)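 PI4K IIIα and PI4K IIIβ activity read by ADP-Glo assay. Each compound was tested at a single concentration of 10 μM, and residual enzyme activity was expressed relative to control.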
For data set [4], the species on record is Homo sapiens. Kind of data set: Inhibition of PI4K3 beta (unknown origin) assessed as residual activity at 10 uM by ADP-Glo assay relative to control. The gist of the method: as §1
For orientation: In ADP-Glo the light output rises with the ADP produced.

The subject of another data set is Hepatitis C virus. In words: Antiviral activity against Hepatitis C virus subtype 1b. The format is functional, organism-based, Hepacivirus hominis. The following applies: genotype 1b.
The test system of the next data set is Coxsackievirus B3. In words: Antiviral activity against Human coxsackievirus B3. The following applies: Enterovirus B. In kind it is functional, organism-based.

Take `COc1ccc(-n2c(C)nc3c(NCCN4CCOCC4)nc(N)nc32)cc1OC`: the cytotoxic concentration (CC50) (in general, the concentration at which the toxic effect on the cells reaches its halfway point) in data set [1] is over 50 µM. In addition, the IC50 (usually the concentration that gives 50% inhibition) in data set [2] amounted to 1.44 µM. Also, the values for the EC50 in the data set with Human rhinovirus sp., in the data set on Hepatitis C virus and in the data set on Coxsackievirus B3 were 49 µM, 40 µM and 19 µM, respectively. The inhibition (usually the drop in the measured response relative to a control, in per cent) in the data set listed under Homo sapiens [3] was under 50%. For the same compound, the Activity in the data set listed under Homo sapiens [4] worked out at 25%.
For `COc1ccc(-n2c(C)nc3c(NCCN4CCOCC4)ncnc32)cc1OC`, in data set [1], the CC50 was over 50 µM. Besides, in data set [2], the IC50 came to 1.61 µM. In addition, the EC50 (usually the midpoint of the concentration-response curve) was 28 µM with Human rhinovirus sp., 19 µM in the data set with Hepatitis C virus and 5 µM in the data set on Coxsackievirus B3. The same compound returned an inhibition in the data set filed under Homo sapiens [3] of under 50%. In the data set filed under Homo sapiens [4], the Activity came to 13%.
Compound `COc1ccc(-n2c(C)nc3c(NCCN4CCOCC4)nc(C#N)nc32)cc1OC` returned a CC50 in data set [1] of over 50 µM. Moreover, the IC50 in data set [2] amounted to 2.07 µM. The EC50 in the data set on Human rhinovirus sp. was 31 µM; with Hepatitis C virus, 14 µM; in the data set on Coxsackievirus B3, over 50 µM. This compound also returned an inhibition in the data set listed under Homo sapiens [3] of under 50%. Also, the Activity in the data set listed under Homo sapiens [4] was 24%.
`COc1nc(NCCN2CCOCC2)c2nc(C)n(-c3ccc(OC)c(OC)c3)c2n1` returned a CC50 in data set [1] of over 50 µM. The compound further yielded an IC50 in data set [2] of 2.99 µM. In addition, the concentration giving a half-maximal response (EC50) with Human rhinovirus sp. was 16 µM; in the data set with Hepatitis C virus it was 6 µM; in the data set with Coxsackievirus B3, over 50 µM. The compound also displayed an inhibition in the data set listed under Homo sapiens [3] of under 50%. For the same compound, in the data set listed under Homo sapiens [4], the Activity worked out at 15%.
`COc1ccc(-n2c(C)nc3c(NCCN4CCOCC4)nc(-c4cccc(C(=O)N(C)C)c4)nc32)cc1OC`: the cytotoxic concentration (CC50) in data set [1] was over 50 µM. For the same compound, in data set [2], half-maximal inhibition (IC50) required 1.09 µM. Moreover, the 50% effective concentration (EC50) was 3.3 µM in the data set on Human rhinovirus sp., 3.8 µM in the data set with Hepatitis C virus and 1.1 µM in the data set with Coxsackievirus B3. The inhibition in the data set filed under Homo sapiens [3] was under 50%. The Activity in the data set listed under Homo sapiens [4] was 16%.
